The nature of series [1]: Compound was tested for the partition coefficient between octanol and water. Type of series: physicochemical. In short, it runs like this:
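Octanol/water partition: octanol and water mutually pre-saturated for 24 h before the study; compound absorbance read at 318 nm in the water-saturated octanol phase and in the octanol-saturated water phase; coefficient taken as the ratio of the two absorbances.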

Another series deals with EMT6. Description: Anoxic/Oxic uptake ratio was measured in EMT-6 cell line at 3h. Particulars: Mus musculus. Type of series: functional, cell-based. In short, it runs like this: (§1)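 [131I]-labelled agent at 50 μM in 1 mL medium (25 mM HEPES), rinsed then replaced with fresh labelled medium. Monolayers (exponential or unfed plateau phase) held as thin film at 37 °C under 95% air/5% CO2 (oxic) or 95% N2/5% CO2 (anoxic) for 3 h. Cells trypsinized, gamma-counted, uptake as pmol/10^6 cells. Ratio = anoxic/oxic uptake, three plates.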

The species entered for a further series is Rattus norvegicus. Nature of the series: Anoxic/Oxic uptake ratio was measured in rat myocytes at 3h. Type of series: functional. In short, it runs like this:
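Adult rat myocytes from collagenase dissociation, cultured overnight at 37 °C in modified MEM. Thin medium layer with 50 μM [131I]-labelled agent at 37 °C under 95% air/5% CO2 or 95% N2/5% CO2, anoxia confirmed by dithionite/methylene blue indicator. Cells rinsed cold, EtOH-fixed, counted microscopically, scraped and gamma-counted. Uptake as dpm per cells; eight plates.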

In another series the test system is CaOs-1 cell line. Description: Anoxic/Oxic uptake ratio was measured in CaOs-1 cell line at 3h. Format: functional, cell-based. Particulars: Canis lupus familiaris. In short, it runs like this: as §1
The subject of another series is V79. Nature of the series: Anoxic/Oxic uptake ratio was measured in V-79 cell line at 3h. Format: functional, cell-based. Particulars: Cricetulus griseus. In short, it runs like this: as §1
Another series relates to RIF-1. Description: Anoxic/Oxic uptake ratio was measured in RIF-1 cell line at 3h. Format: functional, cell-based. The settings on record: Mus musculus. The procedure, abridged: as §1

The structures appear in SMILES notation.

As to `O=[N+]([O-])c1nccn1C[C@@H](O)C/C=C/I`, the Partition coefficient in series [1] was determined as 2.52. Further, the Uptake ratio came out at 11 with EMT6; 22 in the series listed under Rattus norvegicus; 10.2 with CaOs-1 cell line; 12.5 with V79; 23.2 in the series with RIF-1.
Turning to `O=[N+]([O-])c1nccn1C[C@@H](O)CF`, the Partition coefficient in series [1] is given as 0.4. The Uptake ratio in the series with EMT6 amounted to 12.6; in the series filed under Rattus norvegicus, 20.3; in the series with CaOs-1 cell line it was 18; with V79 it was 27.3; in the series with RIF-1 it was 28.5.
Regarding `COC[C@H](O)Cn1ccnc1[N+](=O)[O-]`, in series [1], the Partition coefficient is 0.41.
The same measure, in the same setting: the value for `COC[C@H](O)Cn1cc(Br)nc1[N+](=O)[O-]` was 2.87.

(Values after ChEMBL document CHEMBL1125583, “Synthesis of an (iodovinyl)misonidazole derivative for hypoxia imaging” (J Med Chem, 1991).)
